According to ChEMBL document CHEMBL3243935, “Analgesic and tranquilizing activity of 5,8-disubstituted 2-aminomethyl-3,4-dihydronaphthalenes” (J Med Chem, 1978):
The source made the active and inactive calls.

Legend:
Mus musculus [1] = assay: Analgesic activity in Swiss CD mouse at 100 mg/kg, ip measured 2 hrs post treatment by hot-plate method relative to control; assay type: functional; settings: route intraperitoneal
Method in brief: (§1)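 Male mice, about 20 g, dosed ip in saline. Each mouse was dropped into a glass cylinder on an aluminium plate held at 57 °C. Latency to the first flick of a hind foot was timed at 0.5 and 2 h post-dose, with a 10-s cutoff. At least ten mice per dose. Percent control = mean latency ÷ mean control latency × 100; 200% was the lower bound of activity.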

Mus musculus [2] = assay: Analgesic activity in Swiss CD mouse assessed as elevation of response latency at 100 mg/kg, ip measured 2 hrs post treatment by tail flick method relative to control; assay type: functional; settings: route intraperitoneal
Method in brief: (§2)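 Male mice, about 20 g, dosed ip in saline (solution or suspension). High-intensity heat was focused on the tail, and latency to a sudden tail flick was timed, with a 10-s cutoff. Tests ran at 0.5 and 2 h post-dose, with at least ten mice per dose. Percent control = mean latency ÷ mean control latency × 100; 200% was the lower bound of activity.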

Mus musculus [3] = assay: Toxicity in Swiss CD mouse assessed as loss of righting reflex at 100 mg/kg, ip measured 0.5 hr post treatment; assay type: organism-based; design: dose 100 mg/kg, route intraperitoneal; settings: in vivo
Method in brief: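 Male Swiss CD mice (about 20 g) given compound ip in saline solution or suspension, usually 5 mL/kg, during hot-plate/tail-flick screening. At least ten mice per dose. Loss of righting reflex noted at 0.5 h after dosing.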

Rattus norvegicus [4] = assay: Neuroleptic activity in ip dosed Sprague-Dawley CD rat assessed as reversal of amphetamine-induced stereotypy compound administered 1hr prior challenge; assay type: functional
Method in brief: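 Rats dosed ip, then given amphetamine sulfate 5 mg/kg 1 h later. The ED50 is the dose that reverses the amphetamine-induced stereotypy.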

Mus musculus [5] = assay: Analgesic activity in Swiss CD mouse at 100 mg/kg, ip measured 0.5 hr post treatment by hot-plate method relative to control; assay type: functional; settings: route intraperitoneal; method in brief: as §1
Mus musculus [6] = assay: Analgesic activity in Swiss CD mouse assessed as elevation of response latency at 100 mg/kg, ip measured 0.5 hr post treatment by tail flick method relative to control; assay type: functional; settings: route intraperitoneal; method in brief: as §2
Rattus norvegicus [7] = assay: Neuroleptic activity in decarboxylase-inhibited Sprague-Dawley CD rat brain assessed as increase in DOPA accumulation at 0.056 mmol/kg relative to control; assay type: functional; design: scale not given: the % may be the effect or the level left
Rattus norvegicus [8] = assay: Analgesic activity in Sprague-Dawley CD rat at 32 mg/kg, ip measured 0.5 to 2 hrs post treatment by flinch-jump method relative to control; assay type: functional, organism-based; design: dose 32 mg/kg
Method in brief: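 Male rats, 200-300 g, dosed ip (saline solution or suspension). A single rising series of 1-s foot shocks was given just before and at 0.5 and 2 h after dosing. The minimum shock intensity (mA) evoking each behaviour was recorded. No response at the 2.2-mA level counted as activity. At least five rats per dose.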

Mus musculus [9] = assay: Analgesic activity in Swiss CD mouse at 100 mg/kg, ip bid for 4 days measured after 4 days by hot-plate method relative to control; assay type: functional, organism-based; design: dose 100 mg/kg
Method in brief: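 Tolerance test in male mice: 100 mg/kg ip bid for 4 days, with hot-plate latency measured against control. A parallel group received morphine sulfate 10 mg/kg ip bid.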

Canis familiaris [10] = assay: Analgesic activity in dog assessed as increase in response threshold at 3.2 mg/kg, sc measured 0.5 to 2 hrs post treatment by radiant heat method relative to control; assay type: functional, Canis lupus familiaris; settings: route subcutaneous
Method in brief: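 Male mongrel dogs (9-12 kg) received the agent sc in saline solution or suspension. The radiant heat stimulus end point was reflex fasciculation of the back muscles. Each animal was tested 0.5 and 2 h after dosing, and the end point was expressed as percent of control latency.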

Canis familiaris [11] = assay: Analgesic activity in po dosed dog assessed as increase in response threshold by radiant heat method; assay type: functional; settings: Canis lupus familiaris
Method in brief: (§3)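 Male mongrel dogs, 9-12 kg. The response threshold was the reflex fasciculation of the back muscles under radiant heat. Testing was at 0.5 and 2 h post-dose, with the end point expressed as percent of control latency.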

Mus musculus [12] = assay: Analgesic activity in Swiss CD mouse at 100 mg/kg, ip bid for 4 days by hot-plate method relative to control in presence of naloxone; assay type: functional, organism-based; design: dose 100 mg/kg
Mus musculus [13] = assay: Analgesic activity in Swiss CD mouse at 100 mg/kg, ip bid for 4 days by tail flick method relative to control in presence of naloxone; assay type: functional, organism-based; design: dose 100 mg/kg
Mus musculus [14] = assay: Analgesic activity in Swiss CD mouse at 100 mg/kg, ip bid for 4 days measured after naloxone challenge on day 4 by hot-plate method relative to control; assay type: functional, organism-based; design: dose 100 mg/kg
Rattus norvegicus [15] = assay: Neuroleptic activity in decarboxylase-inhibited Sprague-Dawley CD rat brain assessed as increase in DOPA accumulation at 0.1 mmol/kg relative to control; assay type: functional; design: scale not given: the % may be the effect or the level left
Rattus norvegicus [16] = assay: Neuroleptic activity in decarboxylase-inhibited Sprague-Dawley CD rat brain assessed as increase in DOPA accumulation at 0.001 mmol/kg relative to control; assay type: functional; design: scale not given: the % may be the effect or the level left
Mus musculus [17] = assay: Analgesic activity in Swiss CD mouse at 56 mg/kg, ip measured 0.5 hr post treatment by hot-plate method relative to control; assay type: functional; settings: route intraperitoneal; method in brief: as §1
Mus musculus [18] = assay: Analgesic activity in Swiss CD mouse at 56 mg/kg, ip measured 2 hrs post treatment by hot-plate method relative to control; assay type: functional; settings: route intraperitoneal; method in brief: as §1
Mus musculus [19] = assay: Analgesic activity in Swiss CD mouse assessed as elevation of response latency at 56 mg/kg, ip measured 0.5 hr post treatment by tail flick method relative to control; assay type: functional; settings: route intraperitoneal; method in brief: as §2
Mus musculus [20] = assay: Analgesic activity in Swiss CD mouse assessed as elevation of response latency at 56 mg/kg, ip measured 2 hrs post treatment by tail flick method relative to control; assay type: functional; settings: route intraperitoneal; method in brief: as §2
Canis familiaris [21] = assay: Analgesic activity in dog assessed as increase in response threshold at 16 mg/kg, sc measured 0.5 to 2 hrs post treatment by radiant heat method relative to control; assay type: functional, organism-based; design: dose 16 mg/kg; settings: Canis lupus familiaris; method in brief: as §3

For `CCc1ccc2c(c1)C=C(CN1CCCC1)CC2.Cl`, the Activity (Mus musculus [1]) was 130%, the Activity (Mus musculus [2]) was 198% and the Activity (Mus musculus [3]) was “Toxic”.

With `Br.COc1ccc(Cl)c2c1CCC(CN1CCOCC1)=C2` the ED50 (Rattus norvegicus [4]) was over 32 mg/kg, the Activity (Mus musculus [5]) was 95% and the Activity (Mus musculus [1]) was 90%. It also gave an Activity (Mus musculus [6]) of 136%, an Activity (Mus musculus [2]) of 125% and an Activity (Rattus norvegicus [7]) of 243%.

`Br.COc1ccc(Cl)c2c1CCC(CN1CCCC1)=C2` was tested, and the ED50 (Rattus norvegicus [4]) was 32 mg/kg, the Activity (Mus musculus [5]) was 282% and the Activity (Mus musculus [1]) was 117%. The Activity (Mus musculus [6]) was 238%, the Activity (Mus musculus [2]) was 135% and the Activity (Rattus norvegicus [8]) was “Active”. For the same compound, the Activity (Mus musculus [9]) was “Active”, the Activity (Canis familiaris [10]) was 50% and the ED50 (Canis familiaris [11]) was 16.2 mg/kg. For the same compound, the Activity (Mus musculus [12]) was “Active”, the Activity (Mus musculus [13]) was “Active” and the Activity (Mus musculus [14]) was “Active”. It also gave an Activity (Rattus norvegicus [15]) of 288%.

`CCOC1(c2ccccc2)CCN(CC2=Cc3c(Cl)ccc(OC)c3CC2)CC1` was tested, and the Activity (Mus musculus [5]) was 262%, the Activity (Mus musculus [1]) was 156% and the Activity (Mus musculus [6]) was 196%. For the same compound, the Activity (Mus musculus [2]) was 157% and the Activity (Rattus norvegicus [16]) was 491%.

With `CCOC(=O)C1(c2ccccc2)CCN(C)CC1` [MEPERIDINE] the Activity (Mus musculus [17]) was 296%, the Activity (Mus musculus [18]) was 231% and the Activity (Mus musculus [19]) was 194%. For the same compound, the Activity (Mus musculus [20]) was 160% and the Activity (Canis familiaris [21]) was “Active”.
